This is an account of results in ChEMBL document CHEMBL4765404, “Identification of benzofused five-membered sultams, potent dual NOD1/NOD2 antagonists in vitro and in vivo” (Eur J Med Chem, 2020).

Molecules are shown by their SMILES.

Common to all, as to type: cell-based
The target of series [1] is T1, Nucleotide-binding oligomerization domain-containing protein 2 (Homo sapiens, UniProt Q9HC29). In words: Antagonist activity at human NOD2 in HEK-Blue hNOD2 cells assessed as reduction in secreted alkaline phosphatase reporter activity at 10 uM preincubated for 3 hrs followed by stimulated with MDP for 20 hrs by Spectrophotometer method.
T1 sequence (Q9HC29 whole entry, the tested form may be a part): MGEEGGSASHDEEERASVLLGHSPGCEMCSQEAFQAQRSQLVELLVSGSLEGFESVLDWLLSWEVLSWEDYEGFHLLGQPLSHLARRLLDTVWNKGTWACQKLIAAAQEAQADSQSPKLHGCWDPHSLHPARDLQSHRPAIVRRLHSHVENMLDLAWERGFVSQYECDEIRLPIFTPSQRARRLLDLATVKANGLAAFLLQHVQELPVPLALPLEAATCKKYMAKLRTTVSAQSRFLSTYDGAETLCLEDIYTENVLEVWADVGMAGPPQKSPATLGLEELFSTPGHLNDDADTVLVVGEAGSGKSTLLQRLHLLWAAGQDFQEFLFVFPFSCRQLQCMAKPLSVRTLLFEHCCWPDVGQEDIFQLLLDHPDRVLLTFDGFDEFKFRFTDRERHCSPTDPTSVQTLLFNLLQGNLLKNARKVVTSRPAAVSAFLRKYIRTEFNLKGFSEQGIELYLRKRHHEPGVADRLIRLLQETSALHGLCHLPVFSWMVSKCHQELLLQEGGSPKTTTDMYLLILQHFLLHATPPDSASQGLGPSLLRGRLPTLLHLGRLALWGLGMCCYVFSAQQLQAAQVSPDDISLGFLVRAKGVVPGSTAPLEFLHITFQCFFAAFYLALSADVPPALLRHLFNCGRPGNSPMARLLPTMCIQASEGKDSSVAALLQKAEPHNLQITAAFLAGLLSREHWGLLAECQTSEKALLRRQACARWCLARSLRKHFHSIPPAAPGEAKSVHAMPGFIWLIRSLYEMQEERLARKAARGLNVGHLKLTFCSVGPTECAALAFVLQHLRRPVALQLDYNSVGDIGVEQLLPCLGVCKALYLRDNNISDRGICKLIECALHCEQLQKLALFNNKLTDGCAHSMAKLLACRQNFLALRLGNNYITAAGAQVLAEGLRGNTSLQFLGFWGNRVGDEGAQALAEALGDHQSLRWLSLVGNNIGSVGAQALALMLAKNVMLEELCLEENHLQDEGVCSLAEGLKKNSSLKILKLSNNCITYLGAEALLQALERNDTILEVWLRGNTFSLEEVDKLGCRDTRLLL
The target of series [2] is T1, Nucleotide-binding oligomerization domain-containing protein 2. In words: Antagonist activity at human NOD2 in HEK-Blue hNOD2 cells assessed as secreted alkaline phosphatase reporter activity preincubated for 3 hrs followed by stimulated with MDP for 20 hrs by Spectrophotometer method.
The nature of series [3]: Cytotoxicity against human HEK-Blue hNOD2 cells assessed as cell viability measured by SRB assay. The method in brief:
(§1)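 Run on the same HEK-Blue hNOD1 (C12-iE-DAP 50 ng/mL) or hNOD2 (MDP 100 ng/mL) wells after SEAP readout, following 3 h compound plus 20 h stimulation. Cells fixed in 80% TCA, 4 °C, 1 h; SRB in 1% acetic acid, 10 min; washed, dried; dye dissolved in 10 mM Tris base; A515. Growth inhibition = (C−T)/C × 100, n = 3.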

Series [4] is described as follows: Cytotoxicity against human HEK-Blue hNOD1 cells assessed as cell viability measured by SRB assay. A digest of the protocol:
as §1

`C=CCN1C(CC(=O)OCCCC)c2cccc(C)c2S1(=O)=O` (stereo not drawn): the inhibition in series [1] came to 5.52%.

Consider `CCCCOC(=O)CC1c2c(F)ccc(C)c2S(=O)(=O)N1C(=O)c1ccc(C(F)(F)F)cc1` (stereo not drawn), for which the IC50 in series [2] amounted to 4.05 µM.

For `CCCCOC(=O)CC1c2cccc(C)c2S(=O)(=O)N1C(=O)OC` (stereo not drawn), in series [1], the inhibition is -0.67%.

For `CCCCOC(=O)CC1c2cccc(C)c2S(=O)(=O)N1C` (stereo not drawn), the inhibition in series [1] was found to be 4.63%.

For the compound `CCCCOC(=O)CC1c2cccc(Cl)c2S(=O)(=O)N1C(=O)c1ccc(C(F)(F)F)cc1` (stereo not drawn), in series [2], the 50% inhibitory concentration (IC50) was 1.39 µM.

With `CCCCOC(=O)CC1c2cccc(C)c2S(=O)(=O)N1C(=O)c1ccc(C#N)cc1` (stereo not drawn), the IC50 in series [2] came to 5.45 µM.

Regarding `Cc1cccc2c1S(=O)(=O)N(C(=O)c1ccc(C(F)(F)F)cc1)C2CC(=O)O` (stereo not drawn), the inhibition in series [1] worked out at 10.3%.

In the case of `CCCCOCCC1c2cccc(C)c2S(=O)(=O)N1C(=O)c1ccc(C(F)(F)F)cc1` (stereo not drawn), in series [1] (filed as antagonist), the inhibition worked out at 45.9%.

Turning to `CCCCOC(=O)CC1c2cccc(C)c2S(=O)(=O)N1Cc1ccccc1` (stereo not drawn), in series [1] (filed as antagonist), the inhibition worked out at 41.4%.

Consider `CCCCOC(=O)CC1c2cccc(C(=O)OCCCC)c2S(=O)(=O)N1C(=O)c1ccc(C(F)(F)F)cc1` (stereo not drawn), for which, in series [2], the IC50 is 4.29 µM.

As to `CCCCOC(=O)CC1c2cc(OC)cc(OC)c2S(=O)(=O)N1C(=O)c1ccc(C(F)(F)F)cc1` (stereo not drawn), the IC50 in series [2] amounted to 3.96 µM.

Consider `COC(=O)CC1c2cccc(C)c2S(=O)(=O)N1C(=O)c1ccc(C(F)(F)F)cc1` (stereo not drawn), for which the IC50 in series [2] amounted to 3.55 µM.

Take `CCCCOC(=O)CC1c2ccc(Cl)c(C)c2S(=O)(=O)N1C(=O)c1ccc(C(F)(F)F)cc1` (stereo not drawn): the IC50 in series [2] came out at 9.83 µM.

For the compound `CCCCOC(=O)CC1c2cccc(C)c2S(=O)(=O)N1NC(=O)c1ccc(C(F)(F)F)cc1` (stereo not drawn), in series [1] (filed as antagonist), the inhibition was determined as 60%.

For `CCCCOC(=O)CC1c2cccc(C)c2S(=O)(=O)N1C(=O)c1ccco1` (stereo not drawn), the inhibition in series [1] was determined as 1.83%.

For the compound `CCCCOC(=O)CC1c2cccc(C)c2C(=O)N1C(=O)c1ccc(C(F)(F)F)cc1` (stereo not drawn), the IC50 in series [2] worked out at 2.36 µM.

With `CCCCOC(=O)CC1c2cc(C)cc(C)c2S(=O)(=O)N1C(=O)c1ccc(C(F)(F)F)cc1` (stereo not drawn), the half-maximal inhibitory concentration (IC50) in series [2] came to 1.85 µM.

As to `CCCCOC(=O)CC1c2cc(F)cc(C)c2S(=O)(=O)N1C(=O)c1ccc(C(F)(F)F)cc1` (stereo not drawn), the concentration for half-maximal inhibition (IC50) in series [2] was determined as 6.7 µM.

For `CCCCOC(=O)/C=C1\c2cccc(C)c2S(=O)(=O)N1C(=O)c1ccc(C(F)(F)F)cc1`, the inhibition in series [1] worked out at 54.4%.

Regarding `CCCCOC(=O)CC1c2cccc(C)c2S(=O)(=O)N1C(=O)c1ccc(C)cc1` (stereo not drawn), the inhibition in series [1] (filed as antagonist) turned out to be 55.5%.

Consider `CCCCOC(=O)CC1c2cccc(C)c2S(=O)(=O)N1Cc1ccc(C(F)(F)F)cc1` (stereo not drawn), for which the inhibition in series [1] (filed as antagonist) was determined as 42.5%.

As to `CCCCc1nnc(CC2c3cccc(C)c3S(=O)(=O)N2C(=O)c2cccc(C(F)(F)F)c2)o1` (stereo not drawn), the IC50 in series [2] is 4.65 µM.

Regarding `CCCCOC(=O)CC1c2cccc(C)c2S(=O)(=O)N1CC(=O)c1ccc(C(F)(F)F)cc1` (stereo not drawn), the inhibition in series [1] worked out at 7.2%.

Consider `CCCCOC(=O)CC1c2cccc(C)c2S(=O)(=O)N1CC` (stereo not drawn), for which, in series [1], the inhibition was -1%.

Take `CCCCOC(=O)CC1c2cccc(C)c2S(=O)(=O)N1C(=O)c1ccc(C(F)(F)F)cc1` (stereo not drawn): the half-inhibitory concentration (IC50) in series [2] came to 1.18 µM.

Turning to `CCCCOC(=O)CC1c2cccc(C)c2S(=O)(=O)N1C(=O)c1ccccc1` (stereo not drawn), the inhibition in series [1] was determined as 24.3%.

With `CCCCOC(=O)CC1c2cccc(C)c2S(=O)(=O)N1CCCC` (stereo not drawn), the inhibition in series [1] came out at 9.07%.

Turning to `CCCCOC(=O)CC1c2cccc(C)c2S(=O)(=O)N1/C=C\C(=O)OCC` (stereo not drawn), the inhibition in series [1] was determined as 20.6%.

Consider `CCCCOC(=O)CC1c2cccc(C)c2S(=O)(=O)N1C(=O)c1cccc(C(F)(F)F)c1` (stereo not drawn), for which the Activity result in series [3] and in series [4] was “Non-Toxic” each time. For the same compound, the half-maximal inhibitory concentration (IC50) in series [2] was determined as 0.93 µM.

With `CCCCOC(=O)CC1c2cccc(C)c2S(=O)(=O)N1S(C)(=O)=O` (stereo not drawn), the inhibition in series [1] was found to be 5.29%.

As to `CCCCOC(=O)CC1c2cccc(C)c2S(=O)(=O)N1C(=O)c1ccccc1C(F)(F)F` (stereo not drawn), the IC50 in series [2] came to 0.48 µM.

As to `Cc1cccc2c1S(=O)(=O)N(C(=O)c1ccc(C(F)(F)F)cc1)C2CC(=O)OC(C)(C)C` (stereo not drawn), the IC50 in series [2] is 4.65 µM.

Take `CCCCNC(=O)CC1c2cccc(C)c2S(=O)(=O)N1C(=O)c1ccc(C(F)(F)F)cc1` (stereo not drawn): in series [1], the inhibition was 17.7%.

As to `CCCCOC(=O)/C=C/c1cc(C)cc2c1S(=O)(=O)N(C(=O)c1ccc(C(F)(F)F)cc1)C2CC(=O)OCCCC` (stereo not drawn), the inhibition in series [1] is 31.4%.

Regarding `CCCCOC(=O)CC1c2cccc(C)c2S(=O)(=O)N1C(C)=O` (stereo not drawn), the inhibition in series [1] amounted to 6.59%.

With `Cc1cccc2c1S(=O)(=O)N(C(=O)c1ccc(C(F)(F)F)cc1)C2CC(N)=O` (stereo not drawn), the inhibition in series [1] was -9.14%.

In the case of `CCCCOC(=O)CC1c2cccc(C)c2S(=O)(=O)N1C(=O)c1ccc(Cl)cc1` (stereo not drawn), the IC50 in series [2] was 1.74 µM.

For `Cc1cccc2c1S(=O)(=O)N(C(=O)c1ccc(C(F)(F)F)cc1)C2CC(=O)Nc1ccccc1` (stereo not drawn), the inhibition in series [1] was found to be 30.3%.

Take `CCCCc1noc(CC2c3cccc(C)c3S(=O)(=O)N2C(=O)c2cccc(C(F)(F)F)c2)n1` (stereo not drawn): the IC50 in series [2] came to 5.74 µM.

For `CCCCOC(=O)CC1c2c(OC)ccc(OC)c2S(=O)(=O)N1C(=O)c1ccc(C(F)(F)F)cc1` (stereo not drawn), the IC50 in series [2] is 7.03 µM.

Regarding `CCCCOC(=O)CC1c2cccc(C)c2S(=O)(=O)N1C(=O)/C=C/c1ccc(Cl)cc1` (stereo not drawn), in series [1], the inhibition was found to be 35%.
